Reference: PMC8317952 (ACS catalysis, 2020)
Several values for one entry are separate records, joined by “and”; a condition that tells them apart may be missing. Identical values can stand only once. Counter-ions that a name gives are not always drawn. Like-named read-outs stand apart in the source and are kept apart here.

What was measured:
mutants of P450BM-3 = settings: cited from earlier work
P450BM-3 [1] = molecular target: T1, P450BM-3 (Priestia megaterium, UniProt P14779); assay: biochemical; type: binding
T1 sequence (P14779 1-1049): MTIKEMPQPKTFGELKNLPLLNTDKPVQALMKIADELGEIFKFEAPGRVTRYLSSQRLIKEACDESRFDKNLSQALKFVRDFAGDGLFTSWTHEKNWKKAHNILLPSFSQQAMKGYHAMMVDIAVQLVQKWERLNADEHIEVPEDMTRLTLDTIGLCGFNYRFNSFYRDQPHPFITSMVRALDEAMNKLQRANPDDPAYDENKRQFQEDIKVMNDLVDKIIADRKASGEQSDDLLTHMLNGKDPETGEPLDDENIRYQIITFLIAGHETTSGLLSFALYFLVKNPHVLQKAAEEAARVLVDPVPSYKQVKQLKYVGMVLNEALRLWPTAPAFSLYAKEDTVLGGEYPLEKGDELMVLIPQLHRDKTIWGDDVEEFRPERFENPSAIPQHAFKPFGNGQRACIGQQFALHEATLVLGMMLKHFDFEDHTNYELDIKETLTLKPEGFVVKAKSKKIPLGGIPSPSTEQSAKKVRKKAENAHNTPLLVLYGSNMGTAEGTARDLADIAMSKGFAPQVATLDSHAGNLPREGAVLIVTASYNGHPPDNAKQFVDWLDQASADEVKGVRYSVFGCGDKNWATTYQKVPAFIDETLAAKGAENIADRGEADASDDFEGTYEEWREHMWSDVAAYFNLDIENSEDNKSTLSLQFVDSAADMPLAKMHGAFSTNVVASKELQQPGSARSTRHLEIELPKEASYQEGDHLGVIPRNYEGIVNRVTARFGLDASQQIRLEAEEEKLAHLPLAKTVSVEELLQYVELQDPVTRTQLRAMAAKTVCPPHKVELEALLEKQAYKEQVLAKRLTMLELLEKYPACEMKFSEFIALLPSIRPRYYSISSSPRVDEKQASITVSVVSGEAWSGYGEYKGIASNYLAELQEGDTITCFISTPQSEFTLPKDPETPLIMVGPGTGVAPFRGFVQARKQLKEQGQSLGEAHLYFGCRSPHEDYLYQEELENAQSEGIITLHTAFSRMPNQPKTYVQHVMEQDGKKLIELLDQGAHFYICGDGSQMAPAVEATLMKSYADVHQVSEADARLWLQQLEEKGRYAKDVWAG

P450BM-3 [2] = molecular target: T1, P450BM-3; type: binding, Bacillus megaterium; settings: read-out: Kd estimate (Kd = koff/kon); from fitted on- and off-rate constants
ferrous P450BM-3 = settings: surrogate for O2; cited from earlier work
P450BM-3 [3] = molecular target: T1, P450BM-3; assay: Steady-state NADPH oxidation; type: biochemical, Bacillus megaterium; settings: for Km / kcat: rates of NADPH oxidation, hyperbolic fit, 23 °C
P450BM-3 [4] = molecular target: T1, P450BM-3; settings: substrate-bound P450BM-3; cited from earlier work
P450BM-3 [5] = molecular target: T1, P450BM-3; assay: Pre-steady-state stopped-flow kinetics of substrate binding; set-up: species or system Bacillus megaterium; settings: for eigenvalue (λ) of spectral change, single exponential fit: ΔA390
P450BM-3 [6] = molecular target: T1, P450BM-3; type: biochemical, Bacillus megaterium; settings: for site of hydroxylation: Jones oxidation, Baeyer-Villiger, LC-MS/MS
P450 102A2 (CYP102A2) [7] = assay: Literature: NADPH oxidation and binding with dodecyl sulfate by P450 102A2; type: biochemical, B. subtilis; settings: P450 102A2 at 37 °C vs P450BM-3 at 23 °C
P450 102A2 (CYP102A2) [8] = settings: cited from earlier work
P450BM-3 [9] = molecular target: T1, P450BM-3; assay: Burst experiment: stopped-flow NADPH oxidation with lauric acid; type: biochemical, Bacillus megaterium; settings: 2 μM P450BM-3, 500 μM lauric acid, 50 μM NADPH
Summary of the method: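 In the stopped-flow instrument, enzyme (4 μM) premixed with 1 mM lauric acid was mixed with 100 μM NADPH, both in 50 mM potassium MOPS pH 7.5. Runs were at 23 °C in rapid-scanning mode, recording spectra from 332–565 nm with kinetic traces taken at individual wavelengths.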

P450BM-3 [10] = molecular target: T1, P450BM-3; settings: read-out: Kd values in the previous literature; buffer conditions appear to affect these; cited from earlier work
P450BM-3 [11] = molecular target: T1, P450BM-3; settings: cited from earlier work
[12] = read-out: Kd (spectral titration), 50 mM potassium MOPS pH 7.4, 23 °C
[13] = d0 vs d23 lauric acid, non-competitive, NADPH oxidation

Compound: CCOc1ccc2ccc(=O)oc2c1 [7-ethoxycoumarin]
- KIEs for O-deethylation (mutants of P450BM-3): 6–17

Compound: CC(O)CCCCCCCCCC(=O)O (centres unmarked) [11-OH lauric acid]
- type of difference spectrum (P450BM-3 [1]): Type I
- Kd (P450BM-3 [1]; [12]): 8 ± 2 µM
- Kd (P450BM-3 [2]): 11 µM

Compound: [C-]#[O+] [CO]
- rate constant for CO binding (ferrous P450BM-3): 1.6e+06 M⁻¹ s⁻¹

Compound: CCCCCCCCCCCCCCCC(=O)NCC(=O)O [N-palmitoylglycine]
- Km (P450BM-3 [3]): 9 ± 2 µM
- kcat (P450BM-3 [3]): 9.92 ± 0.667 s⁻¹
- rate of change of temperature-dependent spin equilibria (P450BM-3 [4]): ~ 800 s^−1

Compound: CCCCCCCCCCCCOS(=O)(=O)O [dodecyl sulfate]
- Kd (P450BM-3 [1]; [12]): 14 ± 2 µM
- Km (P450BM-3 [3]): 28 ± 1 µM
- kcat (P450BM-3 [3]): 16.3 ± 0.333 s⁻¹
- eigenvalue (λ) of spectral change, single exponential fit (P450BM-3 [5]; 2 μM dodecyl sulfate (final)): 127 s⁻¹ and 127 ± 4 s⁻¹
- eigenvalue (λ) of spectral change, single exponential fit (P450BM-3 [5]; 200 μM dodecyl sulfate (final)): 51 ± 4 s⁻¹
- rate constant for substrate binding (kon), rough value (P450BM-3 [5]; from binding rate and substrate concentration): 6e+07 M⁻¹ s⁻¹
- t1/2 of binding spectral changes (P450BM-3 [5]; stopped-flow): 0.006 to 0.025 s
- site of hydroxylation (P450BM-3 [6]): primarily ω−1 hydroxylation
- fold lower specificity constant of P450 102A2 than P450BM-3 (P450 102A2 (CYP102A2) [7]): ~ 500 fold
- apparent specificity constant kcat/S0.5 (P450 102A2 (CYP102A2) [8]; 37 °C): 1600 M⁻¹ s⁻¹
- Hill n value (P450 102A2 (CYP102A2) [8]; spectral binding and NADPH oxidation): 5.7

Compound: CCCCCCCCCCCC(=O)O [lauric acid]
- Kd (P450BM-3 [1]; [12]): 29 µM
- KIE, ^D(V/K) (P450BM-3 [3]; [13]): 0.79 ± 0.07
- KIE, ^DV (P450BM-3 [3]; [13]): 1.19 ± 0.16
- KIEs, measured with multiple concentrations of d0/d23 laurate (P450BM-3 [3]; depending on the assay method): ≤ 1.2
- kcat (P450BM-3 [3]): 19.33 ± 2.5 s⁻¹
- KIE from rates of formation of hydroxylated laurate products (P450BM-3 [6]; LC-MS, 100 μM laurate, 180 second time point): 1.03
- kinetic burst (P450BM-3 [9]): No burst was observed
- rate of NADPH oxidation, steady-state portion (P450BM-3 [9]; pH 7.5): 608 ± 4 min⁻¹
- Kd (P450BM-3 [10]): 27 to 390 µM
- rate of reduction of iron from the ferric to the ferrous state (P450BM-3 [11]): 53 to 306 s⁻¹

Compound: CCCCCCCCCCCCCC(=O)O [myristate]
- Kd (P450BM-3 [1]): 12 µM
- Kd (P450BM-3 [10]): 0.5 to 78 µM
- rate of reduction of iron from the ferric to the ferrous state (P450BM-3 [11]): 53 to 306 s⁻¹

Compound: CCCCCCCCCCCCCCCC(=O)O [palmitic acid, Palmitic acid]
- rate of reduction of iron from the ferric to the ferrous state (P450BM-3 [11]): 53 to 306 s⁻¹

Compound: CCCCCCCCCCCCCCOS(=O)(=O)O [tetradecyl sulfate]
- Kd (P450BM-3 [1]): 1.4 ± 0.1 µM
- initial rate of disappearance of NADPH (A340) (P450BM-3 [3]; with tetradecyl sulfate as substrate): 1.75 pmol/s
- site of hydroxylation (P450BM-3 [6]): primarily ω−1 hydroxylation
- NADPH oxidation accounted for as disappearance of the substrate (P450BM-3 [6]; over the first 100 seconds): 97%

Compound: d23-Lauric acid [d23 lauric acid]
- kcat (P450BM-3 [3]): 16.2 ± 0.5 s⁻¹
